Assay outcomes: PubChem, several laboratories
NALP1 inh: NALP1 inflammasome inhibitors in reconstituted yeast, colorimetric, S. cerevisiae, triplicate retest. AID 2071, 2009. actives 0.61% (n = 280,000). S. cerevisiae NALP1/ASC/caspase-1 growth, X-gal OD620, 72 h. inhibition, % at 10 µM; in the data active = inhibition mostly above about 24%, no sharp cut-off; inactive = mostly below about 32%
A1 inh: caspase 3/7 activation in MEF A1-2A-BIM cells, primary screen, A1 inhibitor project, cell-based, luminescence, HTS; Caspase-Glo 3/7 luminescence, 3 h; percent of clofoctol response, vehicle zero; caspase activation, % (concentration not given with the values); actives 0.066% (n = 330,000);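 active = over half of replicate activation scores above 10%, or exactly half above 10 with the replicate mean above 10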
NLRP3 yeast inh: NALP3 inflammasome inhibitors in reconstituted yeast, primary screen, luminescence, uHTS; Yeast reconstituted NLRP3/ASC/caspase-1, beta-gal luminescence, 24 h; inhibition, % at 10 µM; actives 0.39% (n = 330,000); AID 2825, 2010;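 active = inhibition of 50% or more; inactive = inhibition below 50%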;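 note: plate controls were induced DMSO wells for no effect and uninduced yeast grown without galactose for full effect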
T cell HTS: modulators of CD8 T cell-vesicle binding, primary screen, mouse 2C CD8+ T cells, flow cytometry; 2C CD8+ T cell-vesicle binding; stronger effect = lower value; response (vesicle binding), % at 7 µM; actives 0.068% (n = 330,000); AID 2052, 2009;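 active = response, share of CD8 T cells binding vesicles, and their 90th percentile fluorescence all below set limits, cut at about 80% in these data, passing the limit was not always enough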;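 note: values below 100% mean blocked vesicle binding to the CD8+ T cells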
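Assay system: 2C TCR transgenic mouse naive CD8+ T cells, MACS-purified | Read-out: CD8+ gate FL2 mean fluorescence as % of same-row positive control | Signal: High-throughput flow cytometry with anti-B7-1 and anti-CD8 staining | Timing: Binding step 1.5 h, 37 °C, antibody labelling 20 min, ice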
* marks the source's active call; other numbers are inactive results; i = inactive; u = inconclusive; x = no result given. A selection: hits, their analogues and other compounds. The true share with any hit is near 1%.

SMILES	NALP1 inh	A1 inh	NLRP3 yeast inh	T cell HTS
COCCN1Cc2cccc(C(=O)NCCc3ccccc3)c2C1=O	16.2	-0.4	10.6	246.3
CC1(C)CC(=O)C2=C(C1)Nc1ccccc1NC2c1nc2ccccc2[nH]1 (stereo not given)	39.4*	-0.4	10.4	418.6
NC(=NC1CCCCC1)c1ccc([N+](=O)[O-])cc1	44.1*	1.3	-1.3	140.9
COc1cccc(N2CC(C(=O)Nc3c(C(N)=O)oc4ccccc34)CC2=O)c1 (stereo not given)	x	-0.3	4.1	314.4
Cn1ccnc1SCC(=O)Nc1nc2c(F)c(F)c(F)cc2s1	36.3*	-0.3	9.2	811.7
CC(NC1c2ccccc2-c2ccccc21)c1ccccc1 (stereo not given)	1.9	-0.7	7.9	509.1
COc1ccc(S(=O)(=O)NC2CCCCCC2)cc1C(N)=O	11.0	1.4	16.8	277.1
CN(C(=O)c1cncc(Br)c1)C1C2CC3CC(C2)CC1C3 (stereo not given)	16.5	0.3	14.1	250.1
Cn1c(-c2nonc2N)nc2ccccc21	28.9*	1.0	14.2	349.5
CC(C)[n+]1ccn(C2=C([O-])c3ccccc3C(=O)/C2=N\S(=O)(=O)c2ccccc2)c1	35.6*	0.5	12.2	80.1
OCCC1CN(Cc2cccn2-c2nccs2)CCN1C1CCCCC1 (stereo not given)	24.7*	0.8	0.5	257.4
Cc1c(C(=O)NCCN2C(=O)S/C(=C\c3cccnc3)C2=O)cccc1[N+](=O)[O-]	-7.9	-0.5	12.9	18.7*
C=CCNc1nc(-c2ccccc2)nc(-n2ccnc2)n1	2.4	-1.2	27.4	389.0
CC1(C)C(C=C(Cl)Cl)C1C(=O)Nc1ccc([N+](=O)[O-])cc1 (stereo not given)	57.3*	-0.7	x	304.0
Oc1c(Br)cc(/C=N/Nc2ccc(Cl)nn2)cc1Br	5.6	-0.3	25.1	102.3
O=C(NCCN1C(=O)S/C(=C\c2cccnc2)C1=O)c1ccc([N+](=O)[O-])s1	x	-0.2	9.2	305.6
CNC(=O)c1cc2cc(Br)ccc2s1	8.8	-0.3	7.0	428.7
Cc1cccc(NC(=S)N(C)C)c1C	23.1	0.4	16.0	356.2
Cc1ccc(C)c(OC(=O)c2cncc(Br)c2)c1	23.8	-0.7	4.2	0.0*
CC[n+]1c(/C=C2\Sc3ccccc3N2C)ccc2cccc(C)c21	100.3*	x	x	x
O=C(NCc1ccc(Cl)cc1)C1CCCO1 (stereo not given)	0.4	-0.2	6.6	326.7
Cc1cccc(C)c1NC(=O)CSc1nc(COc2ccccc2)nc2ccccc12	0.6	-0.2	19.2	249.5
COc1ccccc1OCC(=O)NCCSCc1cccc(Cl)c1	48.3*	0.3	31.7	465.5
COCCn1c(SCc2ccc(C(=O)OC)o2)nc2ccccc2c1=O	28.6	0.4	9.9	351.9
Cc1ccc(S(=O)(=O)CC(=O)N2CC(C)OC(C)C2)cc1 (stereo not given)	9.7	0.4	3.0	189.9
SMILES	NALP1 inh	A1 inh	NLRP3 yeast inh	T cell HTS
COc1ccccc1-c1nnc(SCC(=O)Nc2ccc(N3CCOCC3)cc2)n1N	x	-0.6	6.3	272.5
CCC(C)NS(=O)(=O)c1ccc(S(=O)(=O)N(CC(=O)Nc2ccccc2)Cc2ccco2)cc1 (stereo not given)	42.2*	-0.7	13.8	464.2
CN(CC(=O)NCc1cccnc1)S(=O)(=O)c1ccc2c(c1)c(=O)n(C)c(=O)n2C	43.5*	-0.3	10.9	669.4
O=c1[nH]cnc2c1c(-c1ccccc1)cn2-c1cccc(Cl)c1	19.6	0.0	-29.9	288.3
COc1ccc(/C=N/NC(=O)c2cccc3ccccc23)c(OC)c1OC	x	0.8	9.3	i
C=C(C)CNC(=S)N/N=C/c1ccc([N+](=O)[O-])cc1	32.2*	1.6	20.7	589.9
CCOC(=O)c1cc(-c2cccc([N+](=O)[O-])c2)n[nH]1	30.0*	-0.6	22.8	438.0
COc1ccc(-n2ncc3c2CC(C)(C)CC3NC(=O)Cc2nonc2C)cc1 (stereo not given)	6.6	u	0.5	360.9
CC1=C(C(=O)Nc2ccccc2C(=O)NCCCOC(C)C)SCCO1	27.9	0.0	15.0	216.2
O=C(O)COc1ccccc1C(Nc1cccnc1)c1cc(Cl)c2cccnc2c1O (stereo not given)	16.7	x	16.7	x
